Assay results: ChEMBL document CHEMBL3627637, “Phenylalanine and Phenylglycine Analogues as Arginine Mimetics in Dengue Protease Inhibitors” (J Med Chem, 2015)
pIC50, pKi: −log10 of the molar value. Activity calls are given as the source filed them. The rule behind the calls is not given here. Non-standard residues stand in square brackets, D forms with d. Residues, ends and D or L forms follow the SMILES beside them. *: point of attachment. Phe(4-guanidino) = N=C(N)Nc1ccc(C[C@H](N)C(=O)O)cc1; Phe(3-CN) = N#Cc1cccc(C[C@H](N)C(=O)O)c1; Phe(4-CN) = N#Cc1ccc(C[C@H](N)C(=O)O)cc1; Phe(4-NH2) = Nc1ccc(C[C@H](N)C(=O)O)cc1; Hydrocinnamoyl = O=C(CCc1ccccc1)*; 3Pal = N[C@@H](Cc1cccnc1)C(=O)O; 4Pal = N[C@@H](Cc1ccncc1)C(=O)O; Phg = N[C@H](C(=O)O)c1ccccc1; Bz = O=C(c1ccccc1)*

Tests used:
[1] = molecular target: Genome polyprotein (West Nile virus) (UniProt P06935); assay: Inhibition of West Nile virus NS2B-NS3 protease at 50 uM preincubated with protein for 15 mins followed by Abz-Gly-Leu-Lys-Arg-Gly-Gly-3-(NO2)-Tyr substrate addition measured by continuous fluorometric analysis
Outline: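 WNV NS2B-NS3pro (150 nM) was preincubated 15 min with inhibitor (50 μM final) in 50 mM Tris-HCl pH 9.0, 10% ethylene glycol, 0.0016% Brij 58. Abz-Gly-Leu-Lys-Arg-Gly-Gly-3-(NO2)-Tyr (50 μM; Km 212 μM) started the reaction. Continuous read at ex 320/em 405 nm for 15 min against an uninhibited control. Triplicate.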

[2] = Cytotoxicity against human HuH7 cells at 50 uM incubated for 48 hrs measured by Cell-Titer Glo Luminescent viability Assay; type: cell-based; details: huh-7, 48 h
Prothrombin = Prothrombin (Homo sapiens, UniProt P00734); assay: Inhibition of human thrombin at 25 uM preincubated with protein for 15 mins followed by boc-Val-Pro-Arg-AMC substrate addition measured after 10 mins by continuous fluorometric analysis
[3] = Permeability of the compound at 200 uM incubated for 5 hrs by PAMPA; type: physicochemical
Outline: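 PAMPA in PBS: donor wells held 200 μM compound (triplicate) against PBS acceptor, 5 h at room temperature. Donor and acceptor concentrations were quantified by RP-18 HPLC-UV against calibration curves (10–200 μM). Pe and membrane retention were calculated by a literature method. Amiloride, caffeine, famotidine, furosemide and phenytoin served as references.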

[4] = Inhibition of Dengue virus (serotype 2) NS2B-NS3 protease preincubated with protein for 15 mins followed by Abz-Nle-Lys-Arg-Arg-Ser-3-(NO2)Tyr substrate addition measured by continuous fluorometric analysis; design: species or system dengue virus type 2
Outline: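 DENV2 protease (100 nM) in Tris-HCl pH 9.0/ethylene glycol/Brij 58 buffer, preincubated 15 min with inhibitor, then 50 μM FRET substrate added. Read at ex 320/em 405 nm over 15 min. Done for compounds with ≥70% inhibition, using series of 0–2.5, 0–6 or 0–30 μM, in triplicate, with nonlinear fitting. Ki came from substrate at 50–200 μM via Cheng–Prusoff.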

dengue virus type 2 [5] = assay: Inhibition of Dengue virus (serotype 2) NS2B-NS3 protease at 50 uM preincubated with protein for 15 mins followed by Abz-Nle-Lys-Arg-Arg-Ser-3-(NO2)Tyr substrate addition measured by continuous fluorometric analysis
Outline: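 Continuous FRET assay in 50 mM Tris-HCl pH 9.0, 10% ethylene glycol, 0.0016% Brij 58. DENV2 protease (100 nM) was preincubated 15 min with inhibitor (50 μM final), then Abz-Nle-Lys-Arg-Arg-Ser-3-(NO2)Tyr (50 μM final; Km 105 μM) was added. Read at ex 320/em 405 nm as slope over 15 min, relative to an uninhibited control. Triplicate.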

dengue virus type 2 [6] = assay: Antiviral activity against wild type Dengue virus (serotype 2) infected in human Huh-7 cells assessed as inhibition of viral replication at 50 uM incubated for 48 hrs measured by Cell-Titer Glo Luminescent viability assay; type: functional; details: Huh-7, 48 h
Trypsin = Trypsin (Homo sapiens, UniProt P07477+P07478+P35030); assay: Inhibition of trypsin (unknown origin) at 50 uM preincubated with protein for 15 mins followed by boc-Val-Pro-Arg-AMC substrate addition measured by continuous fluorometric analysis; type: protein assay
Outline: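 Trypsin (1 nM) was preincubated 15 min with inhibitor (50 μM final) in 50 mM Tris-HCl pH 7.5, 150 mM NaCl, 0.05% Tween 20. boc-Val-Pro-Arg-AMC (50 μM final) was added. Continuous fluorescence at ex 355/em 460 nm; rate compared with an uninhibited control. Triplicate.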

[7] = Half life in Sprague-Dawley rat liver microsomes at 100 uM incubated for 30 mins by HPLC analysis; type: ADME
Outline: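 Pooled male Sprague-Dawley rat liver microsomes (0.2 mg/mL protein) with NADPH (5 mM) in DPBS, preincubated 15 min at 37 °C. Compound (100 μM) was then incubated 30 min at 37 °C. Aliquots at 0, 2, 5, 10, 20 and 30 min were quenched with acetonitrile, iced, and centrifuged. Parent remaining was measured by RP-HPLC-UV peak area versus reference. Testosterone served as activity control.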

Genome polyprotein = Genome polyprotein (West Nile virus, UniProt P06935); assay: Inhibition of West Nile virus NS2B-NS3 protease preincubated with protein for 15 mins followed by Abz-Gly-Leu-Lys-Arg-Gly-Gly-3-(NO2)-Tyr substrate addition measured by continuous fluorometric analysis
Outline: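 WNV protease (150 nM), 15-min preincubation with inhibitor in pH 9.0 Tris buffer, then 50 μM FRET substrate. Read at ex 320/em 405 nm. Done for compounds with ≥90% single-point inhibition, using graded inhibitor concentrations in triplicate, with the curve fitted.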

Genome polyprotein (West Nile virus), sequence (P06935 whole entry): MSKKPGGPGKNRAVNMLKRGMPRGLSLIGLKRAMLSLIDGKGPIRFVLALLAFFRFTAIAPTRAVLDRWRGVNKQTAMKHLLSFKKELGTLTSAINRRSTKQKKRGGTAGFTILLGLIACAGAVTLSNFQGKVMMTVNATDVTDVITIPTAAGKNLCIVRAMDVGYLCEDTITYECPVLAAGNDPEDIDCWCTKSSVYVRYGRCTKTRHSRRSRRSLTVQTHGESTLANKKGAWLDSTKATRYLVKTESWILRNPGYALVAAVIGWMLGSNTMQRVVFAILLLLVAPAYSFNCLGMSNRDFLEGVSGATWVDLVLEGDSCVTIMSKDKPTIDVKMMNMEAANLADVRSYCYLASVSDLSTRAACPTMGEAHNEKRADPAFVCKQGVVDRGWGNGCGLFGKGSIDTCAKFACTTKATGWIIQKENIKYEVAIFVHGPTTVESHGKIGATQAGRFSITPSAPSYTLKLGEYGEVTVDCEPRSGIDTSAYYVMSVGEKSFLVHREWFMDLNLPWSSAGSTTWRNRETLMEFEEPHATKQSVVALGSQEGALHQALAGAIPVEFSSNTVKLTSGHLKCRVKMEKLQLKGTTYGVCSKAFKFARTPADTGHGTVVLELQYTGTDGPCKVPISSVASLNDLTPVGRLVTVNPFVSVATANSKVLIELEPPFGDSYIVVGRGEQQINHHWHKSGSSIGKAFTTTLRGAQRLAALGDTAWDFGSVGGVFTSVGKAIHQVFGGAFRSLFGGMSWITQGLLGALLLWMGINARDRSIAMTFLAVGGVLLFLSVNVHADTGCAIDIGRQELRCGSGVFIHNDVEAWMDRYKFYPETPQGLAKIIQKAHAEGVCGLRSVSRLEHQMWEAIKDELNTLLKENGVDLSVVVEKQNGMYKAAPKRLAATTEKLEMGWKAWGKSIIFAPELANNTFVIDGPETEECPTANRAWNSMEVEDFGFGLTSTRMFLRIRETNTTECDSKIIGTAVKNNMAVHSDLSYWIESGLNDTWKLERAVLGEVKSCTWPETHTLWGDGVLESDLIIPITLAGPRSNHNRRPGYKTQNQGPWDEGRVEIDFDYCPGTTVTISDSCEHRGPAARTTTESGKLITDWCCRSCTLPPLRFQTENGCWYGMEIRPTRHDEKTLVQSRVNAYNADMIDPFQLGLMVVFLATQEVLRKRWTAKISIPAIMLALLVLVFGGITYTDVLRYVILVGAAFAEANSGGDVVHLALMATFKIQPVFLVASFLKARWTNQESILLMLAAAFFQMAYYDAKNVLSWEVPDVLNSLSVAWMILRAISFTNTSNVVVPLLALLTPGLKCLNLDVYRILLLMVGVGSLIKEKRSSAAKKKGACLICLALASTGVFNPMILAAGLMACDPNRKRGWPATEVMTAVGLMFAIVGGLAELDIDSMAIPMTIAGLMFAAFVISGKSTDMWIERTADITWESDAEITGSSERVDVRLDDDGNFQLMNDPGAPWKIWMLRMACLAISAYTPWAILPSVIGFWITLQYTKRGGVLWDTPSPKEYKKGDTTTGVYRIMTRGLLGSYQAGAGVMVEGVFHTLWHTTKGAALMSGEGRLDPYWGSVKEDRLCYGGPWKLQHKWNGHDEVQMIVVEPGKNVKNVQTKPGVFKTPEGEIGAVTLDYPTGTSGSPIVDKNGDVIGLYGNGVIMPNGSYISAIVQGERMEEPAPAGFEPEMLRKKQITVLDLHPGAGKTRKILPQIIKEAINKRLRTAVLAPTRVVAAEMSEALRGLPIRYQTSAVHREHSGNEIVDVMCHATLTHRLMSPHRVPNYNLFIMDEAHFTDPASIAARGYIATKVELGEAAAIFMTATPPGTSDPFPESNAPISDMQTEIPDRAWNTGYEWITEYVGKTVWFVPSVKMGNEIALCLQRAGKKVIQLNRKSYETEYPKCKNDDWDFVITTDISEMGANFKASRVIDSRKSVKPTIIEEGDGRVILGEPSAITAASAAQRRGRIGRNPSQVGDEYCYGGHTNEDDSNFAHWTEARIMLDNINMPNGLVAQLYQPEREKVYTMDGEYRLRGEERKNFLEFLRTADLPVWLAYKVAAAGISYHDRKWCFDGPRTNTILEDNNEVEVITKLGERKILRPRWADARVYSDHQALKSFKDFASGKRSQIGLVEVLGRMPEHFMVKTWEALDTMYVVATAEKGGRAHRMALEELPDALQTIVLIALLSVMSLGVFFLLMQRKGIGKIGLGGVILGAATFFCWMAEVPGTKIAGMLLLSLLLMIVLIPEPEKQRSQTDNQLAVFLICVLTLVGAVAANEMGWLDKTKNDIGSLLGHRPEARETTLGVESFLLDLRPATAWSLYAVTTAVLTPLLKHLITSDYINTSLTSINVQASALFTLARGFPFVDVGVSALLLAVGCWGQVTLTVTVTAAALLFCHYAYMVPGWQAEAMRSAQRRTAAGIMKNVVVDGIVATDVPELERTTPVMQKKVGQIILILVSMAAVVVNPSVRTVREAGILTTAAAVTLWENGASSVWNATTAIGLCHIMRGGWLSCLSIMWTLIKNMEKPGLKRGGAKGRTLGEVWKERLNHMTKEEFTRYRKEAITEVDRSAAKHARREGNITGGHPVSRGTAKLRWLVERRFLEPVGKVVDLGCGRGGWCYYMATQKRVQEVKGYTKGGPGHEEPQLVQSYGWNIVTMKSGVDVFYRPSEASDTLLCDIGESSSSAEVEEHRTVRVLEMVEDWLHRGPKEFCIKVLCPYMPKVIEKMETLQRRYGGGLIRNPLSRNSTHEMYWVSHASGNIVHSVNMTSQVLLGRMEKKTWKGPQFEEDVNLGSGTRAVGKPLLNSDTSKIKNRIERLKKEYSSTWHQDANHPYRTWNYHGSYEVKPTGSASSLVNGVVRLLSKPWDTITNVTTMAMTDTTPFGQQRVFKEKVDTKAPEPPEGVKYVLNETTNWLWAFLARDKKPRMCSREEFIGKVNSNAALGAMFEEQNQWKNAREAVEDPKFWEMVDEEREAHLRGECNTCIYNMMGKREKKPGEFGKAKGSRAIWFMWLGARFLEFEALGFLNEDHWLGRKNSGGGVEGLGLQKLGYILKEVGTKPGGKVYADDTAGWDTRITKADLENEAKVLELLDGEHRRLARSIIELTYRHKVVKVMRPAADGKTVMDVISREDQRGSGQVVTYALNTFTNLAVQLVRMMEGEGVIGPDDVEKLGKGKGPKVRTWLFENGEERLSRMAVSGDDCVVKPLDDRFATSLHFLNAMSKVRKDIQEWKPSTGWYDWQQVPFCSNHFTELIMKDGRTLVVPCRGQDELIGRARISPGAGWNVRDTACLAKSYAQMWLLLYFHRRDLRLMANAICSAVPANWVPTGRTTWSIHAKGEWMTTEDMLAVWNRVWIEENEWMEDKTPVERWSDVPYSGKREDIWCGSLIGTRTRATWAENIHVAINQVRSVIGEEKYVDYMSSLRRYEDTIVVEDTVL
Genome polyprotein, sequence (P06935 1371-1501 limits assumed): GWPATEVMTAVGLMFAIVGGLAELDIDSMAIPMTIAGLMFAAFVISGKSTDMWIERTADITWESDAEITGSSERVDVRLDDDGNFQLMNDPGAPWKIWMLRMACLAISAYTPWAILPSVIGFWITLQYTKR
Genome polyprotein, sequence (P06935 1502-2120 limits assumed): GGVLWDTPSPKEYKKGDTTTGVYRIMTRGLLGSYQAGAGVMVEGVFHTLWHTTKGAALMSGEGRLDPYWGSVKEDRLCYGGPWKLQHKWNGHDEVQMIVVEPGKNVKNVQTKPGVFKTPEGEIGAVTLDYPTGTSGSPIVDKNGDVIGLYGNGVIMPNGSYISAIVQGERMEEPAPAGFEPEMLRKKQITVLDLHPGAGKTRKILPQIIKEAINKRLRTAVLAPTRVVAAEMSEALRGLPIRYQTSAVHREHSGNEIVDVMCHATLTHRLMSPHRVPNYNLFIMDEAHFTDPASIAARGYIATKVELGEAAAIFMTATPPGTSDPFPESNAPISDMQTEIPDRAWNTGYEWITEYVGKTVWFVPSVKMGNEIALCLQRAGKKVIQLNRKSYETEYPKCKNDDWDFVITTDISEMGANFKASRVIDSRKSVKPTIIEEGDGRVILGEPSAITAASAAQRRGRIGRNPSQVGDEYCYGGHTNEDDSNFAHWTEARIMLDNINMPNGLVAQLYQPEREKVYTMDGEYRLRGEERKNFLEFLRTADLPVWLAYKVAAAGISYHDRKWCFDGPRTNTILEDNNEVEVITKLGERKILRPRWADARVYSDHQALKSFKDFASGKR

SMILES	inhibition [1] [%]	Activity [2]	inhibition (Prothrombin)	permeability [3]	pIC50 [4]	pKi [4]	inhibition (dengue virus type 2 [5]) [%]	inhibition at 50 µM (dengue virus type 2 [6]) [%]	inhibition (Trypsin) [%]	half-life at 100 µM [7] [h]	pIC50 (Genome polyprotein)
N=C(N)c1ccc(C[C@H](NC(=O)c2ccccc2)C(=O)N[C@@H](CCCCN)C(=O)N[C@H](C(N)=O)c2ccccc2)cc1	59.1	Non-toxic	18%	impermeable	6.36	6.63	100	32.4	17.4	–	–
NCCCC[C@H](NC(=O)[C@H](Cc1cccc(N)c1)NC(=O)c1ccccc1)C(=O)N[C@H](C(N)=O)c1ccccc1	23.7	–	inactive	–	–	–	28.9	–	4.7	–	–
CC(=N)Nc1ccc(C[C@H](NC(=O)c2ccccc2)C(=O)N[C@@H](CCCCN)C(=O)N[C@H](C(N)=O)c2ccccc2)cc1	34.2	–	7.7%	impermeable	4.90	–	76.6	–	0	–	–
NCCCC[C@H](NC(=O)[C@H](Cc1cccc(CN)c1)NC(=O)c1ccccc1)C(=O)N[C@H](C(N)=O)c1ccccc1	68.6	–	5.6%	impermeable	4.93	–	82.4	–	11.2	–	–
C[C@]12CC[C@H]3[C@@H](CCC4=CC(=O)CC[C@@]43C)[C@@H]1CC[C@@H]2O [TESTOSTERONE]	–	–	–	–	–	–	–	–	–	1.05	–
N=C(N)c1ccc(C[C@H](NC(=O)c2ccc(C(F)(F)F)cc2)C(=O)N[C@@H](CCCCN)C(=O)N[C@H](C(N)=O)c2ccccc2)cc1	69.9	Non-toxic	50.3%	impermeable	6.68	6.86	99.8	38.2	43.4	–	–
N=C(N)NCCC[C@H](NC(=O)c1ccc(C(F)(F)F)cc1)C(=O)N[C@@H](CCCCN)C(=O)N[C@H](C(N)=O)c1ccccc1	85.3	–	7.7%	–	5.99	–	98.7	–	11.5	–	–
CC(=O)Nc1ccc(C[C@H](NC(=O)c2ccccc2)C(=O)N[C@@H](CCCCN)C(=O)N[C@H](C(N)=O)c2ccccc2)cc1 (Bz-[Phe(4-NH2)](Ac)-Lys-[Phg]-NH2)	93.7	–	7.4%	impermeable	–	–	34.8	–	0	–	5.41
NCCCC[C@H](NC(=O)[C@H](Cc1ccncc1)NC(=O)c1ccccc1)C(=O)N[C@H](C(N)=O)c1ccccc1 (Bz-[4Pal]-Lys-[Phg]-NH2)	0	–	3.8%	–	–	–	12	–	0	–	–
N=C(N)Nc1ccc(C[C@H](NC(=O)c2ccc(C(F)(F)F)cc2)C(=O)N[C@@H](CCCCN)C(=O)N[C@H](C(N)=O)c2ccccc2)cc1	42.2	–	inactive	impermeable	6.16	–	100	–	12.8	–	–
N=C(N)c1cccc(C[C@H](NC(=O)c2ccc(C(F)(F)F)cc2)C(=O)N[C@@H](CCCCN)C(=O)N[C@H](C(N)=O)c2ccccc2)c1	76.1	–	66.6%	impermeable	5.24	–	95.8	–	27.1	–	–
NCCCC[C@H](NC(=O)[C@H](Cc1ccc(N)cc1)NC(=O)c1ccccc1)C(=O)N[C@H](C(N)=O)c1ccccc1 (Bz-[Phe(4-NH2)]-Lys-[Phg]-NH2)	23.8	–	2.3%	–	–	–	21.1	–	0	–	–
N=C(N)c1cccc(C[C@H](NC(=O)c2ccccc2)C(=O)N[C@@H](CCCCN)C(=O)N[C@H](C(N)=O)c2ccccc2)c1	39.5	–	71.1%	impermeable	5.51	–	94	–	37	–	–
N#Cc1ccc(C[C@H](NC(=O)c2ccccc2)C(=O)N[C@@H](CCCCN)C(=O)N[C@H](C(N)=O)c2ccccc2)cc1 (Bz-[Phe(4-CN)]-Lys-[Phg]-NH2)	4.7	–	7.5%	–	–	–	22	–	0.7	–	–
N=C(N)Nc1ccc(C[C@H](NC(=O)c2ccccc2)C(=O)N[C@@H](CCCCN)C(=O)N[C@H](C(N)=O)c2ccccc2)cc1 (Bz-[Phe(4-guanidino)]-Lys-[Phg]-NH2)	64.7	–	7.6%	impermeable	6.24	–	99.9	–	16.2	–	–
N#Cc1cccc(C[C@H](NC(=O)c2ccccc2)C(=O)N[C@@H](CCCCN)C(=O)N[C@H](C(N)=O)c2ccccc2)c1 (Bz-[Phe(3-CN)]-Lys-[Phg]-NH2)	15.6	–	4%	–	–	–	29.6	–	0	–	–
N=C(N)c1ccc([C@H](NC(=O)c2ccccc2)C(=O)N[C@@H](CCCCN)C(=O)N[C@H](C(N)=O)c2ccccc2)cc1	59.5	–	5.5%	–	–	–	24.8	–	19.2	–	–
N=C(N)NCCC[C@H](NC(=O)CCc1ccccc1)C(=O)N[C@@H](CCCCN)C(=O)N[C@H](C(N)=O)c1ccccc1 (Hydrocinnamoyl-Arg-Lys-[Phg]-NH2)	45.3	–	2.5%	–	5.57	–	95.9	–	2.3	–	–
NCCCC[C@H](NC(=O)[C@H](Cc1cccnc1)NC(=O)c1ccccc1)C(=O)N[C@H](C(N)=O)c1ccccc1 (Bz-[3Pal]-Lys-[Phg]-NH2)	23.8	–	1.8%	–	–	–	17.5	–	3.4	–	–
N=C(N)NCCC[C@H](NC(=O)c1ccccc1)C(=O)N[C@@H](CCCCN)C(=O)N[C@H](C(N)=O)c1ccccc1 (Bz-Arg-Lys-[Phg]-NH2)	–	Non-toxic	–	–	–	–	–	40.3	0.5	–	–
